Results published in ChEMBL document CHEMBL3046416, “Differential susceptibility to glyphosate among the Conyza weed species in Spain” (J Agric Food Chem, 2010).

How the values were obtained:
Erigeron canadensis [1] = experiment: Drug absorption in Conyza canadensis (horseweed) assessed as translocation in rest of plant at […] measured after 96 hr by liquid scintillation spectrometry; type: ADME, organism-based; conditions: in vivo
Outline: (§1)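 Glyphosate-susceptible plants were grown in pots in a growth chamber (28/18 °C, 16 h photoperiod). They were treated with commercial glyphosate spiked with [14C]glyphosate (0.417 kBq μL-1; 1 g ai L-1, i.e. 200 g ai ha-1 in 200 L). Plants were harvested 96 h after treatment. Unabsorbed label was rinsed from the treated leaf with water-acetone (1:1). Plants were split into treated leaf, rest of shoot and root, and the rinsate was counted by liquid scintillation.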

Conyza sumatrensis [2] = experiment: Drug absorption in Conyza sumatrensis (tall fleabane) assessed as translocation in rest of plant at […] measured after 96 hr by liquid scintillation spectrometry; type: ADME, organism-based; conditions: in vivo; outline: as §1
Leaf [3] = experiment: Drug absorption in Conyza canadensis (horseweed) assessed as translocation in treated leaf at […] measured after 96 hr by liquid scintillation spectrometry; type: ADME; conditions: erigeron canadensis, other; outline: as §1
Leaf [4] = experiment: Drug absorption in Conyza bonariensis (hairy fleabane) assessed as translocation in treated leaf at […] measured after 96 hr by liquid scintillation spectrometry; type: ADME; conditions: other; outline: as §1
Leaf [5] = experiment: Drug absorption in Conyza sumatrensis (tall fleabane) assessed as translocation in treated leaf at […] measured after 96 hr by liquid scintillation spectrometry; type: ADME; conditions: topical_or_ocular; outline: as §1
[6] = Ratio of ED50 for hairy fleabane Conyza canadensis to ED50 for tall fleabane Conyza sumatrensis; type: functional
[7] = Ratio of ED50 for hairy fleabane Conyza bonariensis to ED50 for tall fleabane Conyza sumatrensis; type: functional
Conyza bonariensis [8] = experiment: Herbicidal activity against Conyza bonariensis (hairy fleabane) at bolting stage (BBHC32) assessed as growth inhibition measured after 21 days; type: functional
Outline: (§2)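 Glyphosate-susceptible plants were grown in a growth chamber (28/18 °C day/night, 16 h photoperiod, 80% RH). Commercial glyphosate was sprayed from 50 cm in a laboratory spray chamber at rosette (BBCH 14-15), or, for C. bonariensis only, also at bolting (BBCH 32) or flowering (BBCH 55). Shoot fresh weight was taken 21 d later as % of untreated. Five replications of three plants each. ED50 came from a log-logistic regression of pooled data.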

Conyza bonariensis [9] = experiment: Herbicidal activity against Conyza bonariensis (hairy fleabane) at flowering stage (BBHC55) assessed as growth inhibition measured after 21 days; type: functional; outline: as §2
Erigeron canadensis [10] = experiment: Herbicidal activity against Conyza canadensis (horseweed) at rosette stage (BBHC14 to 15) assessed as growth inhibition measured after 21 days; type: functional; outline: as §2
Conyza bonariensis [11] = experiment: Herbicidal activity against Conyza bonariensis (hairy fleabane) at rosette stage (BBHC14 to 15) assessed as growth inhibition measured after 21 days; type: functional; outline: as §2
Conyza sumatrensis [12] = experiment: Herbicidal activity against Conyza sumatrensis ( tall fleabane) at rosette stage (BBHC14 to 15) assessed as growth inhibition measured after 21 days; type: functional; outline: as §2
Root [13] = experiment: Drug absorption in Conyza canadensis (horseweed) assessed as translocation in root at […] measured after 96 hr by liquid scintillation spectrometry; type: ADME; conditions: erigeron canadensis; outline: as §1
Root [14] = experiment: Drug absorption in Conyza bonariensis (hairy fleabane) assessed as translocation in root at […] measured after 96 hr by liquid scintillation spectrometry; type: ADME; outline: as §1
Root [15] = experiment: Drug absorption in Conyza sumatrensis (tall fleabane) assessed as translocation in root at […] measured after 96 hr by liquid scintillation spectrometry; type: ADME; outline: as §1
Conyza bonariensis [16] = experiment: Drug absorption in Conyza bonariensis (hairy fleabane) assessed as translocation in rest of plant at […] measured after 96 hr by liquid scintillation spectrometry; type: ADME, organism-based; conditions: in vivo; outline: as §1

Structure (SMILES): O=C(O)CNCP(=O)(O)O [GLYPHOSATE]
- Drug transport (Erigeron canadensis [1]): 4%
- Drug transport (Conyza sumatrensis [2]): 5.9%
- Drug transport (Leaf [3]): 93%
- Drug transport (Leaf [4]): 85.2%
- Drug transport (Leaf [5]): 82.4%
- Ratio ED50 [6]: 12
- Ratio ED50 [7]: 5.4
- ED50 (Conyza bonariensis [8]): 86.6 gAi/ha
- ED50 (Conyza bonariensis [9]): 117.5 gAi/ha
- ED50 (Erigeron canadensis [10]): 34.9 gAi/ha
- ED50 (Conyza bonariensis [11]): 15.7 gAi/ha
- ED50 (Conyza sumatrensis [12]): 2.9 gAi/ha
- Drug transport (Root [13]): 2.8%
- Drug transport (Root [14]): 8.3%
- Drug transport (Root [15]): 11.6%
- Drug transport (Conyza bonariensis [16]): 6.4%
